Each block holds one molecule with its values, some of them ahead of it. Activity calls are given as the source filed them. No cut-off for these calls is given here.
Assays:
HT-29 [1] = assay: Induction of nitrite production in doxorubicin-resistant human HT-29 cells at 5 uM after 1 to 24 hrs by Griess method; type: functional, cell-based
Outline: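 In a time-course run, HT29-dx cells were exposed to 5 μM compound. Nitrite in the medium was measured by the Griess reaction at times between 1 and 24 h.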

[2] = target: T1, ATP-binding cassette sub-family C member 3 (Homo sapiens, UniProt O15438); assay: Inhibition of MRP3-mediated drug resistance in doxorubicin-resistant human HT-29 cells assessed as increase in drug accumulation at 0.5 to 5 uM after 24 hrs by spectrofluorometric analysis; type: cell-based; settings: ht-29, 24 h
T1 sequence (O15438 whole entry): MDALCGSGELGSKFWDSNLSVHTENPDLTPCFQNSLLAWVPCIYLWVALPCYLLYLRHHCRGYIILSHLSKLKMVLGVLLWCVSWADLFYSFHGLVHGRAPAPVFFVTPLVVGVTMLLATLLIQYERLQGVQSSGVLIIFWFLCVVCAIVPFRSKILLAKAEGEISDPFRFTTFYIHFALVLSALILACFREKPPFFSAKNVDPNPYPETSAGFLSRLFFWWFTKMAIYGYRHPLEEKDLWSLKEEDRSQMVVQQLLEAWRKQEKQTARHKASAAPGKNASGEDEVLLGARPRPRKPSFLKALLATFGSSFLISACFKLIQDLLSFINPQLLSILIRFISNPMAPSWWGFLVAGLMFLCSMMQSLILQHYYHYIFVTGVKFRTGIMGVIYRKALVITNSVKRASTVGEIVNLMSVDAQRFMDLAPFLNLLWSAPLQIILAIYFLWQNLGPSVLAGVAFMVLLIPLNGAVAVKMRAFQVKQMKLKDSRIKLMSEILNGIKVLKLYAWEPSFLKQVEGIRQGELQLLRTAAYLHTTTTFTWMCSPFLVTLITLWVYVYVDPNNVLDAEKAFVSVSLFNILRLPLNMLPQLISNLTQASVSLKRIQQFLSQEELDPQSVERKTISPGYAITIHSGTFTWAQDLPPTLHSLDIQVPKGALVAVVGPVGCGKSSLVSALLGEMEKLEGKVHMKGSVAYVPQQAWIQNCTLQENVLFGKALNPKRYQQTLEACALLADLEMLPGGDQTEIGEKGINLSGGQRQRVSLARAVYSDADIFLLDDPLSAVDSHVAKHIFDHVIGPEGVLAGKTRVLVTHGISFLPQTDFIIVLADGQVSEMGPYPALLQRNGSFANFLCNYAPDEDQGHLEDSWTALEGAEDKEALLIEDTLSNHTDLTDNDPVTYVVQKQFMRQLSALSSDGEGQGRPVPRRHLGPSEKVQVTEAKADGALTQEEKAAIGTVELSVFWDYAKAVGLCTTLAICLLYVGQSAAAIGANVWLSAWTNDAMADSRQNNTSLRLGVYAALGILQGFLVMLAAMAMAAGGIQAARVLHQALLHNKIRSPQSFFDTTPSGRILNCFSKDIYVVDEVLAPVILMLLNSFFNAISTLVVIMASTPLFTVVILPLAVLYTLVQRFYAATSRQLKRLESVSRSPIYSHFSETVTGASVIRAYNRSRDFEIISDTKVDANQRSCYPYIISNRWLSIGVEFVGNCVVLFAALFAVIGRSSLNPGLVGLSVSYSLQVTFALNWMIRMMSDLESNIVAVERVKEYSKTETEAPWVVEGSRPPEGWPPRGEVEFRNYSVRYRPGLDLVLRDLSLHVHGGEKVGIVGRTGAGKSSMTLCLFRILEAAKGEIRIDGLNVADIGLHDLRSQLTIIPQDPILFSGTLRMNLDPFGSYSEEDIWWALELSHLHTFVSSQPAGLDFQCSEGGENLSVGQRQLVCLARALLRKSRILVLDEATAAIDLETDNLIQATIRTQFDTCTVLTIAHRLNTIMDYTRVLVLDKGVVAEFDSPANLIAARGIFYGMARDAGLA
Outline: (§1)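 HT29-dx cells in RPMI 1640 were incubated for 24 h with 0.5, 1, 2.5, 5 or 25 μM drug, then lysed. Intracellular drug was measured spectrofluorimetrically (excitation 475 nm, emission 553 nm). Data are means ± SD (n = 3) versus untreated cells.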

[3] = target: T1, ATP-binding cassette sub-family C member 3; assay: Inhibition of MRP3 in doxorubicin-resistant human HT-29 cells assessed as nitration of tyrosine residues at 5 uM after 24 hrs by Western blot analysis; type: cell-based; settings: ht-29, 24 h
Outline: (§2)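 HT29-dx cells were treated for 24 h with 5 μM compound and lysed. Whole lysate was immunoprecipitated with a polyclonal anti-nitrotyrosine antibody, then Western blotted with anti-P-gp or anti-MRP3 antibody. Total transporter levels were checked before immunoprecipitation, with GAPDH as loading control. Representative of three experiments.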

[4] = target: T1, ATP-binding cassette sub-family C member 3; assay: Inhibition of MRP3-mediated drug resistance in doxorubicin-resistant human HT-29 cells assessed as increase in drug accumulation at 5 uM after 1 to 24 hrs by spectrofluorometric analysis; type: cell-based; settings: ht-29, 5 µM
Outline: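 Time course in HT29-dx cells with 5 μM drug over 1–24 h. Intracellular content was read by spectrofluorimetry of cell lysates.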

[5] = target: T1, ATP-binding cassette sub-family C member 3; assay: Inhibition of MRP3-mediated drug resistance in doxorubicin-resistant human HT-29 cells assessed as increase in drug accumulation at 25 uM after 24 hrs by spectrofluorometric analysis; type: cell-based; settings: ht-29, 24 h; outline: as §1
HT-29 [6] = assay: Inhibition of P-gp in doxorubicin-resistant human HT-29 cells assessed as nitration of tyrosine residues at 5 uM after 24 hrs by Western blot analysis; type: cell-based; outline: as §2
[7] = target: T1, ATP-binding cassette sub-family C member 3; assay: Inhibition of MRP3-mediated drug resistance in doxorubicin-resistant human HT-29 cells assessed as increase in extracellular LDH level at 5 uM after 24 hrs by spectrofluorometric analysis in presence of nitric oxide scavenger PTIO and RBCs; type: cell-based; settings: ht-29, 24 h
Outline: (§3)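 HT29-dx cells were incubated for 24 h with 5 μM compound, alone or with 100 μM PTIO or 10 μL/mL packed red blood cells as NO scavengers. Readouts were intracellular drug content, extracellular LDH activity and nitrite in the culture supernatant. Measured in duplicate, n = 3.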

[8] = target: T1, ATP-binding cassette sub-family C member 3; assay: Inhibition of MRP3-mediated drug resistance in doxorubicin-resistant human HT-29 cells assessed as increase in doxorubicin accumulation at 5 uM after 24 hrs by spectrofluorometric analysis in presence of nitric oxide scavenger PTIO and RBCs; type: cell-based; settings: ht-29, 24 h; outline: as §3
[9] = target: T1, ATP-binding cassette sub-family C member 3; assay: Inhibition of MRP3-mediated drug resistance in doxorubicin-resistant human HT-29 cells assessed as increase in doxorubicin accumulation after 24 hrs by spectrofluorometric analysis; type: cell-based; settings: ht-29, 24 h
[10] = target: T1, ATP-binding cassette sub-family C member 3; assay: Inhibition of MRP3-mediated drug resistance in doxorubicin-resistant human HT-29 cells assessed as increase in doxorubicin accumulation at 5 uM by spectrofluorometric analysis; type: cell-based; settings: ht-29, 5 µM, TDE = time-dependent effect
HT-29 [11] = assay: Induction of nitrite production in doxorubicin-resistant human HT-29 cells at 5 uM by Griess method; type: functional, cell-based; settings: TDE = time-dependent effect; outline: as §3
[12] = target: T1, ATP-binding cassette sub-family C member 3; assay: Inhibition of MRP3-mediated drug resistance in doxorubicin-resistant human HT-29 cells assessed as increase in extracellular LDH level at 5 uM after 24 hrs by spectrofluorometric analysis; type: cell-based; settings: ht-29, 24 h; outline: as §3
HT-29 [13] = assay: Induction of nitrite production in doxorubicin-resistant human HT-29 cells after 24 hrs by Griess method; type: functional, cell-based
Outline: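 HT29-dx cell monolayers were incubated for 24 h with 0.5, 1, 2.5, 5 or 25 μM compound. Nitrite in the culture medium was quantified by the Griess reaction. Data are means ± SD (n = 3) versus untreated cells.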

[14] = target: ATP-dependent translocase ABCB1 (Homo sapiens, UniProt P08183); assay: Inhibition of P-gp in doxorubicin-resistant human HT-29 cells at 5 umol/L incubated for 24 hrs followed by compound wash out measured after 20 mins by Rhodamine 123 staining-based flow cytometry; type: cell-based; settings: ht-29, 24 h, 5 µM
ATP-dependent translocase ABCB1, sequence (P08183 whole entry): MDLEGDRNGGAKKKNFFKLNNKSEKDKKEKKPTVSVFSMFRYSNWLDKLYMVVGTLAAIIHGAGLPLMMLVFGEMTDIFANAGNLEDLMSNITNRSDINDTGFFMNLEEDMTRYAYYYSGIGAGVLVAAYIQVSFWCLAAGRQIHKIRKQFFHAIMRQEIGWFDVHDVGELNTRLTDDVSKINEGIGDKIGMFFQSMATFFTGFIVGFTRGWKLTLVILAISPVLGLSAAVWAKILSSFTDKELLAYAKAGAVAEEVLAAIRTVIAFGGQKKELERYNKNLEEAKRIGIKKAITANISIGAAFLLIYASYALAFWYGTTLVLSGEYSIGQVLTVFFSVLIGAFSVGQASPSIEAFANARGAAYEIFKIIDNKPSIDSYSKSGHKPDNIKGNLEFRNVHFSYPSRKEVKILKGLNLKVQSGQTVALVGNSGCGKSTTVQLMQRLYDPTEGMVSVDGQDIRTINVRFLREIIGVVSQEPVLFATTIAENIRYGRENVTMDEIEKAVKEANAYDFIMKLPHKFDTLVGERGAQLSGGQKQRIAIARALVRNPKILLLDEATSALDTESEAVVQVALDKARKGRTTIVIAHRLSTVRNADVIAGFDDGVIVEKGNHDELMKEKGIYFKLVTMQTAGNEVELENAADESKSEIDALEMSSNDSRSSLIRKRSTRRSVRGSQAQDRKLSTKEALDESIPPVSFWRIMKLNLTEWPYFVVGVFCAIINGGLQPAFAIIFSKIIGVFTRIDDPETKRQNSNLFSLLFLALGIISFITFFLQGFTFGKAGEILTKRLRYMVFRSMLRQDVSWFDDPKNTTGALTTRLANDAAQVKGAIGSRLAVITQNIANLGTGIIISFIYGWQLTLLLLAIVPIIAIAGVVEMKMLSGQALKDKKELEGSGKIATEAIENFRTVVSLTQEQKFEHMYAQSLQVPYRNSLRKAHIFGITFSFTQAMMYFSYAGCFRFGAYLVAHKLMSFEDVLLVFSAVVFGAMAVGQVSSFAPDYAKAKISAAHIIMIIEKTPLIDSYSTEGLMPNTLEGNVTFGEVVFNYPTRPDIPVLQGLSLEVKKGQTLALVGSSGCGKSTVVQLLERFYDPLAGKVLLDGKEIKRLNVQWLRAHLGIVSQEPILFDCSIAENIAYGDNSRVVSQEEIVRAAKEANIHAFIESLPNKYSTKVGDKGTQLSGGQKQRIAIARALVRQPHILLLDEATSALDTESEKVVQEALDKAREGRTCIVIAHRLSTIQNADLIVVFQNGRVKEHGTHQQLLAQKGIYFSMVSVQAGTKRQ

[15] = target: T1, ATP-binding cassette sub-family C member 3; assay: Inhibition of MRP3-mediated drug resistance in doxorubicin-resistant human HT-29 cells assessed as increase in doxorubicin accumulation at 5 umol/L incubated for 24 hrs followed by compound wash out measured 24 hrs post doxorubicin administration by spectrofluorometric analysis; type: cell-based; settings: ht-29, 24 h, 5 µM
[16] = target: T1, ATP-binding cassette sub-family C member 3; assay: Inhibition of MRP3-mediated drug resistance in doxorubicin-resistant human HT-29 cells assessed as increase in doxorubicin accumulation at 5 umol/L co-administered with doxorubicin after 24 hrs by spectrofluorometric analysis; type: cell-based; settings: ht-29, 24 h, 5 µM

Compound: O=C(O)CCOc1no[n+]([O-])c1S(=O)(=O)c1ccccc1
inhibition (INH) [14]: Not Active
inhibition (INH) [15]: Active
inhibition (INH) [12]: Not Active
inhibition (INH) [16]: Active

Compound: O=C(O)c1ccc(CC(CO[N+](=O)[O-])O[N+](=O)[O-])cc1 (stereo not drawn)
inhibition (INH) [12]: Not Active

Compound: COC(=O)c1ccc(CC(CO[N+](=O)[O-])O[N+](=O)[O-])cc1 (stereo not drawn)
inhibition (INH) [12]: Not Active

Continued, in another order:

inhibition (INH) [2]: Not Active
inhibition (INH) [3]: Not Active
inhibition (INH) [4]: Not Active
inhibition (INH) [5]: Active
Compound: COc1cccc2c1C(=O)c1c(O)c3c(c(O)c1C2=O)C[C@@](O)(C(=O)CO)C[C@@H]3O[C@H]1C[C@H](N)[C@H](O)[C@H](C)O1 [DOXORUBICIN]
Activity (HT-29 [1]): inactive

inhibition (INH) [3]: Active
inhibition (INH) [7]: Not Active
inhibition (INH) [8]: Not Active
inhibition (INH) [9]: Dose-dependent effect
inhibition (INH) [10]: tde
inhibition (INH) [12]: Active
Compound: COc1cccc2c1C(=O)c1c(O)c3c(c(O)c1C2=O)C[C@@](O)(C(=O)COC(=O)CCOc1no[n+]([O-])c1S(=O)(=O)c1ccccc1)C[C@@H]3O[C@H]1C[C@H](N)[C@H](O)[C@H](C)O1.Cl
inhibition (HT-29 [6]): inactive
Activity (HT-29 [11]): tde
Activity (HT-29 [13]): Dose-dependent effect

inhibition (INH) [3]: Active
inhibition (INH) [7]: Not Active
inhibition (INH) [8]: Not Active
inhibition (INH) [9]: Dose-dependent effect
inhibition (INH) [10]: tde
inhibition (INH) [12]: Active
Compound: COc1cccc2c1C(=O)c1c(O)c3c(c(O)c1C2=O)C[C@@](O)(C(=O)COC(=O)c1ccc(CC(CO[N+](=O)[O-])O[N+](=O)[O-])cc1)C[C@@H]3O[C@H]1C[C@H](N)[C@H](O)[C@H](C)O1.Cl (stereo partly drawn)
inhibition (HT-29 [6]): inactive
Activity (HT-29 [11]): tde
Activity (HT-29 [13]): Dose-dependent effect

inhibition (INH) [14]: Not Active
inhibition (INH) [15]: Active
inhibition (INH) [12]: Not Active
inhibition (INH) [16]: Active
Compound: COC(=O)CCOc1no[n+]([O-])c1S(=O)(=O)c1ccccc1

Reference: ChEMBL document CHEMBL2203231, “Nitric oxide donor doxorubicins accumulate into Doxorubicin-resistant human colon cancer cells inducing cytotoxicity” (ACS Med Chem Lett, 2011)
